Converted amounts (≈) assume the structure as drawn. The source made the active and inactive calls.
How the values were obtained:
[1] = system: HepG2; experiment: (§1) Cytotoxicity against human HepG2 cells assessed as reduction in cell viability incubated for 2 days prior to compound washout followed by compound redosing and measured after 2 days by XTT assay; assay type: cell-based; conditions: hepg2, 48 h
[2] = Intrinsic clearance in mouse liver microsomes assessed as glucuronidation per mg protein at 1 uM in presence of UDPGA by LC-MS/MS analysis; assay type: ADME, Microsome
Method in brief: (§2)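 Glucuronidation: typically 1 μM compound with 0.5 mg/mL microsomal protein, alamethicin 50 μg/mg protein, 1 mM MgCl2, 5 mM UDPGA in 0.1 M potassium phosphate pH 7.4, 37 °C; timed aliquots quenched in acetonitrile; LC-MS/MS gives CLint (μl/min/mg protein); triplicate; 7-hydroxycoumarin positive control.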

[3] = system: Hepatitis B virus; experiment: Antiviral activity against HBV infected in human HepAD38 cells assessed as reduction in total DNA production incubated for 2 days prior to compound washout followed by compound redosing and measured after 2 days by dot-blot analysis; assay type: functional, organism-based
Method in brief: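 HepAD38 cells seeded at 3 × 10^4/well in tetracycline medium; next day washed twice with PBS and given tet-free complete medium with 2-fold serial dilutions, 1% final DMSO, replaced with fresh compound medium after 2 days. After 2 more days cells lysed (NP-40), DNA alkali-denatured, dot-blotted, probed with DIG-labelled HBV probe; chemiluminescence densitometry, variable-slope fit; mean ± SD of ≥2 experiments.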

[4] = Intrinsic clearance in mouse liver microsomes assessed as NADPH-dependent metabolism per mg protein at 1 uM in presence of NADPH by LC-MS/MS analysis; assay type: ADME, Microsome
[5] = Half life in Dulbecco's phosphate buffered saline at 1 uM by LC-MS/MS analysis; assay type: physicochemical
Method in brief: (§3)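 Compound, typically 1 μM final, incubated in DPBS at 37 °C in triplicate; samples at 0, 1, 3, 6, 24 h quenched with 3 volumes acetonitrile containing internal standard; parent measured by LC-MS/MS.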

[6] = system: Hepatitis B virus; experiment: Binding affinity to HBV dimeric capsid protein C150 mutant expressed in Escherichia coli BL21 (DE3) at 20 uM by Sypro orange staining based RT-PCR analysis
[7] = Thermodynamic aqueous solubility in Dulbecco's phosphate buffered saline using solid sample incubated for 72 hrs under shaking condition by LC-MS/MS analysis; assay type: physicochemical; conditions: read-out: Therm_solubility
[8] = Intrinsic clearance in human liver microsomes assessed as NADPH-dependent metabolism per mg protein at 1 uM in presence of NADPH by LC-MS/MS analysis; assay type: ADME, Microsome
[9] = Half life in human plasma at 1 uM by LC-MS/MS analysis; assay type: ADME, cell-free
[10] = Protein binding in mouse plasma at 5 uM incubated for 5 hrs by LC-MS/MS-based equilibrium dialysis method; assay type: ADME, cell-free
Method in brief: (§4)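 Equilibrium dialysis in duplicate: compound spiked at 5 μM into normal human or mouse plasma, dialyzed against DPBS 5 h at 37 °C; both chambers sampled and quenched in acetonitrile with internal standard; LC-MS/MS gives percent bound.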

[11] = Oral bioavailability in CD-1 mouse at 10 mg/kg by LC-MS/MS analysis; assay type: ADME, organism-based; conditions: in vivo
Method in brief: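 Male CD-1 mice (25–35 g), n = 4 per route; typical doses 2 mg/kg IV and 10 mg/kg PO in DPBS with up to 42% 2-hydroxypropyl-β-cyclodextrin; serial saphenous blood to 24 h (8 points); plasma by LC-MS/MS; non-compartmental analysis; F = (AUCpo/AUCiv)×(Doseiv/Dosepo).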

[12] = Intrinsic clearance in human liver microsomes assessed as glucuronidation per mg protein at 1 uM in presence of UDPGA by LC-MS/MS analysis; assay type: ADME, Microsome; method in brief: as §2
[13] = Half life in mouse plasma at 1 uM by LC-MS/MS analysis; assay type: ADME, cell-free
[14] = Stability in Dulbecco's phosphate buffered saline assessed as parent compound remaining at 1 uM after 24 hrs by LC-MS/MS analysis; assay type: physicochemical; conditions: read-out: Stability; method in brief: as §3
[15] = Protein binding in human plasma at 5 uM incubated for 5 hrs by LC-MS/MS-based equilibrium dialysis method; assay type: ADME, cell-free; method in brief: as §4
[16] = Apparent permeability from basolateral to apical side in human Caco2 cells measured after 20 to 80 mins by LC-MS/MS analysis; assay type: ADME, cell-based; conditions: caco-2
[17] = Apparent permeability from apical to basolateral side in human Caco2 cells measured after 20 to 80 mins by LC-MS/MS analysis; assay type: ADME, cell-based; conditions: caco-2
[18] = system: Hepatitis B virus; experiment: Disruption of HBV dimeric capsid protein C150 mutant assembly expressed in Escherichia coli BL21 (DE3) assessed as increase in capsid assembly at 20 uM by Sypro orange staining based RT-PCR analysis
[19] = system: Hepatitis B virus; experiment: Disruption of HBV dimeric capsid protein C150 mutant assembly expressed in Escherichia coli BL21 (DE3) assessed as increase in capsid aggregation after 1 hr by uranyl acetate staining based transmission electron microscopic analysis
Method in brief: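 Purified C150 dimer (18 μM) in bicarbonate buffer, with compound or 1% DMSO, assembled by adding an equal volume of 100 mM HEPES pH 7.5, 1 M NaCl, 1 h at room temperature. Assemblies adsorbed to glow-discharged carbon-coated copper grids, negatively stained with 2% uranyl acetate and imaged by TEM for aggregates versus DMSO control.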

[20] = as §1; assay type: cell-based; conditions: HepG2 cells

Cc1c(C(=O)Nc2ccccc2)sc(N)c1C(N)=O
CC50 [1]: > 100 µM | intrinsic clearance (CLint) [2]: 4.4 µL/min | EC50 [3]: 3.4 µM | intrinsic clearance per mg protein [4]: 18 µL/min | half-life at 1 µM [5]: > 24 h | Activity [6]: Active | solubility thermodynamic at 72 h [7]: 19 µM (≈ 5.23 µg/mL) | Microsomal intrinsic clearance [8]: 5 µL/min | t1/2 [9]: > 24 h | PPB [10]: 50% | bioavailability ([11]; CD-1, mouse): 31 to 34% | intrinsic clearance (CLint) [12]: 2 µL/min | t1/2 [13]: > 24 h | remaining at 24 h, 1 µM [14]: > 90% | PPB [15]: 86%

Cc1c(C(=O)Nc2ccc(F)c(F)c2)sc(N)c1C(N)=O
CC50 [1]: > 100 µM | Papp [16]: 27.6 ×10⁻⁶ cm/s | intrinsic clearance (CLint) [2]: 5.2 µL/min | intrinsic clearance per mg protein [4]: 25 µL/min | Activity [6]: Active | solubility thermodynamic at 72 h [7]: 11 µM (≈ 3.42 µg/mL) | Microsomal intrinsic clearance [8]: 3.4 µL/min | t1/2 [9]: > 24 h | PPB [10]: 80% | intrinsic clearance (CLint) [12]: < 0.1 µL/min | Papp [17]: 24.8 ×10⁻⁶ cm/s | t1/2 [13]: > 24 h | remaining at 24 h, 1 µM [14]: > 90% | PPB [15]: 86%

Cc1cc(NC(=O)c2sc(N)c(C(N)=O)c2C)ccc1F
Activity [18]: Active | CC50 [1]: > 100 µM | Papp [16]: 26.9 ×10⁻⁶ cm/s | intrinsic clearance (CLint) [2]: 5.2 µL/min | intrinsic clearance per mg protein [4]: 92 µL/min | Activity [6]: Active | solubility thermodynamic at 72 h [7]: 31 µM (≈ 9.53 µg/mL) | Microsomal intrinsic clearance [8]: 14 µL/min | t1/2 [9]: > 24 h | PPB [10]: 82% | F ([11]; mouse): 11% | intrinsic clearance (CLint) [12]: < 0.1 µL/min | Papp [17]: 18.6 ×10⁻⁶ cm/s | t1/2 [13]: > 24 h | Activity [19]: Active | remaining at 24 h, 1 µM [14]: > 90% | PPB [15]: 91%

Cc1c(C(=O)Nc2ccccc2)sc(N)c1C(N)=S
CC50 at 48 h [20]: > 100 µM | EC50 [3]: > 10 µM | Activity [6]: Active

Source: ChEMBL document CHEMBL4411305, “5-Aminothiophene-2,4-dicarboxamide analogues as hepatitis B virus capsid assembly effectors” (Eur J Med Chem, 2019)
